Measurements published in ChEMBL document CHEMBL4396964, “Synthesis, biological activities, and docking studies of d-pantolactone derivatives as novel FAS inhibitors” (Bioorg Med Chem, 2019).
The source made the active and inactive calls. The calls are words filed in the database; no cut-off is given here.

Legend:
[1] = target: Fatty acid synthase (Mus musculus) (UniProt P19096); assay: Inhibition of mouse FAS at 80 uM preincubated for 30 mins in presence of acetyl coenzyme A and NADPH followed by malonyl coenzyme A addition and measured after 3 mins by spectrophotometric analysis
[2] = test system: HepG2; settings: Homo sapiens, at 10 µM
[3] = target: Fatty acid synthase (Mus musculus, UniProt P19096); assay: Inhibition of mouse FAS preincubated for 30 mins in presence of acetyl coenzyme A and NADPH followed by malonyl coenzyme A addition and measured after 3 mins by spectrophotometric analysis
In short: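 Crude mouse-liver FAS (196.2 U/mg) preincubated with compound, NADPH and acetyl-CoA in K2HPO4 buffer pH 7.0 at 37 °C for 30 min. Malonyl-CoA then added, and NADPH oxidation followed at 340 nm for 3 min at 37 °C. Inhibition computed against a compound-free control. IC50 from at least five concentrations, each in triplicate; mean ± SE of three experiments.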

Chain of Fatty acid synthase (P19096 whole entry): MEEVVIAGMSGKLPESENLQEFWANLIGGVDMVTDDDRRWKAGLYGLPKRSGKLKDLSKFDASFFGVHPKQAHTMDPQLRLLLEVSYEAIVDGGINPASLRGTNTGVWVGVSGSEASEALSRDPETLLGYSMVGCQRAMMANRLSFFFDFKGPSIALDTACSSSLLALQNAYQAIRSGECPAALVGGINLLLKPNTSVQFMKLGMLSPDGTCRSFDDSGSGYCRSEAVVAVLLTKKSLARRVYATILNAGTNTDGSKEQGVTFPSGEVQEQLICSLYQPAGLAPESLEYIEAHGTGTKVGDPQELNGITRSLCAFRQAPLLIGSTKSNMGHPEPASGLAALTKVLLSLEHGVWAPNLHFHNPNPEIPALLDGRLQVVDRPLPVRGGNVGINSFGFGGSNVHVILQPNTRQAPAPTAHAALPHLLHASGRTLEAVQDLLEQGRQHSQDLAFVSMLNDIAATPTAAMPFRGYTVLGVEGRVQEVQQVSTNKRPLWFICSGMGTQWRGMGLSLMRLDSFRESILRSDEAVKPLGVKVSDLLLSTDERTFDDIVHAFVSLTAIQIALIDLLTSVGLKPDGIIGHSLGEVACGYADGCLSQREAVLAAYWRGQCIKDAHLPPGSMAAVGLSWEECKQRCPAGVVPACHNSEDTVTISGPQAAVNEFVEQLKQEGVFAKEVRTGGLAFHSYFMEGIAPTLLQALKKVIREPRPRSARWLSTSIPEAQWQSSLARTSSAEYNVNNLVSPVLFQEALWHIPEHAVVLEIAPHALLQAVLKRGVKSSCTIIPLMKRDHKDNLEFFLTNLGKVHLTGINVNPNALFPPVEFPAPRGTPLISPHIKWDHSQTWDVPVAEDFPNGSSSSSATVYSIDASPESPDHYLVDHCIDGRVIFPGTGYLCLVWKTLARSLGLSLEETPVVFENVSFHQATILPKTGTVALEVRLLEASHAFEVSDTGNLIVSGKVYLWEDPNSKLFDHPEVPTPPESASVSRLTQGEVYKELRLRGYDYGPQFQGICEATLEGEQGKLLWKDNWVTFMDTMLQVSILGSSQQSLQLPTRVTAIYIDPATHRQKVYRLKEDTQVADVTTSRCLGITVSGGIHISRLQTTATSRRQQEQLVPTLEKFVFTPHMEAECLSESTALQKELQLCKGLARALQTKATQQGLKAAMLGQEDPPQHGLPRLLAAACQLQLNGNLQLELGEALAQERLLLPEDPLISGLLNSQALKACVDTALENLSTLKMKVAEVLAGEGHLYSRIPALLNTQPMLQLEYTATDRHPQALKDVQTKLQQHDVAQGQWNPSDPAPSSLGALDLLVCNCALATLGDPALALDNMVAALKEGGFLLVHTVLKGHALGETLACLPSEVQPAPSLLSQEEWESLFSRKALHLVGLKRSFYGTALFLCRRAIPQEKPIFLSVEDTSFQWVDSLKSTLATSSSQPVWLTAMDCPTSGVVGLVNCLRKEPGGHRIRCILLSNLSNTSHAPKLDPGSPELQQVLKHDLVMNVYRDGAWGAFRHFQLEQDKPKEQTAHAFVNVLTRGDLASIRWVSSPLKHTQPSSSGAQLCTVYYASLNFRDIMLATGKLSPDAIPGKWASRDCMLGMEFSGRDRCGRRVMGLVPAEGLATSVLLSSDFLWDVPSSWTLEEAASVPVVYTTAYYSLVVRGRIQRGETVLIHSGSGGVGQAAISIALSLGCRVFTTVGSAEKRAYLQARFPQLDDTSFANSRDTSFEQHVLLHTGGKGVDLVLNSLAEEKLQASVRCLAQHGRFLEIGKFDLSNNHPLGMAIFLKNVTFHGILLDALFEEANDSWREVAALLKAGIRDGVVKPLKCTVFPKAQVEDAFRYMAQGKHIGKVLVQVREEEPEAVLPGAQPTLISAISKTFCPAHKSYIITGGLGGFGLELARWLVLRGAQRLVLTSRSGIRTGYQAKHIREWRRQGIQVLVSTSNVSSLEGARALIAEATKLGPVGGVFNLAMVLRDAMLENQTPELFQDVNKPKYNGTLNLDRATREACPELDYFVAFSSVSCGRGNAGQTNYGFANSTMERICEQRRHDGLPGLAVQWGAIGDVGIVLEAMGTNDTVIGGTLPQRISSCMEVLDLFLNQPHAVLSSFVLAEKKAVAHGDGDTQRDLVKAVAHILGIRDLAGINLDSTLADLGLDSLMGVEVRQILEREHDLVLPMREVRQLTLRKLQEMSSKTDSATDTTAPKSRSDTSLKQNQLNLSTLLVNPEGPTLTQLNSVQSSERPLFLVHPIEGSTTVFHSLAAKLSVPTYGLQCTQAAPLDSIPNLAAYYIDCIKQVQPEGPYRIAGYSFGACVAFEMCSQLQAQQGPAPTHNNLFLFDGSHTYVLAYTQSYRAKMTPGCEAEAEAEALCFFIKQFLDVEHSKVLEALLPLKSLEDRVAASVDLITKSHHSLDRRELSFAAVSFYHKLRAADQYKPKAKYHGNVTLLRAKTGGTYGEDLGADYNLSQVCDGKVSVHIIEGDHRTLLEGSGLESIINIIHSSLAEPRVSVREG
Chain of Fatty acid synthase (Mus musculus) (P19096 whole entry): as above

Row | SMILES | inhibition [1] | IC50 [3] [µM] | inhibition [2]
1 | C=C1C(=O)OC(CCCCCCCC)C1C(=O)O (configuration not stated) |  | 13.9 | Active
2 | CCCCCCCCCCCCCCCCCC(=O)O[C@H]1C(=O)OCC1(C)C | inactive |  | 
3 | CC(=O)Oc1cc(C(=O)O[C@H]2C(=O)OCC2(C)C)cc(OC(C)=O)c1OC(C)=O |  | 13.9 | Active
4 | CCCCCCCC(=O)O[C@H]1C(=O)OCC1(C)C |  | 20.8 | Active
5 | CCCC(=O)O[C@H]1C(=O)OCC1(C)C |  | 28.2 | 
6 | CCCCCCCCCCCCCCCC(=O)O[C@H]1C(=O)OCC1(C)C |  | 19.6 | Active
7 | CCCCCCCCCCCC(=O)O[C@H]1C(=O)OCC1(C)C |  | 15.2 | Active
8 | CC1(C)COC(=O)[C@@H]1O | inactive |  | 
9 | CC(=O)O[C@H]1C(=O)OCC1(C)C |  | 33.2 | 
10 | CCCCCC(=O)O[C@H]1C(=O)OCC1(C)C |  | 23.3 | Active

More lines, main results first:

Row | inhibition [1] | IC50 [3] [µM] | SMILES | inhibition [2]
11 | inactive |  | CC1(C)COC(=O)[C@@H]1OC(=O)c1ccc(I)cc1 | 
12 |  | 17.2 | Cc1ccc(C(=O)O[C@H]2C(=O)OCC2(C)C)cc1 | inactive
13 | inactive |  | CC1(C)COC(=O)[C@@H]1OC(=O)c1ccc(Br)cc1 | 
14 |  | 13.7 | COc1ccc(C(=O)O[C@H]2C(=O)OCC2(C)C)cc1 | Active
15 |  | 28.2 | CC(C)Cc1ccc(C(C)C(=O)O[C@H]2C(=O)OCC2(C)C)cc1 (some centres not stated) | 
16 | inactive |  | CCOc1ccc(C(=O)O[C@H]2C(=O)OCC2(C)C)cc1 | 
17 |  | 19.2 | CC1(C)COC(=O)[C@@H]1OC(=O)c1ccc(Cl)cc1 | Active
18 |  | 27.7 | CCCCc1ccc(C(=O)O[C@H]2C(=O)OCC2(C)C)cc1 | 
19 |  | 21.5 | CC1(C)COC(=O)[C@@H]1OC(=O)c1ccc(C#N)cc1 | Active
20 | inactive |  | CC1(C)COC(=O)[C@@H]1OC(=O)c1ccc(F)cc1 | 
21 |  | 23 | CC1(C)COC(=O)[C@@H]1OC(=O)c1ccccc1 | inactive
